Results: ChEMBL document CHEMBL4811269, “Design, synthesis and antibacterial evaluation of novel C-11, C-9 or C-2'-substituted 3-O-descladinosyl-3-ketoclarithromycin derivatives” (Bioorg Med Chem Lett, 2021)
Values after ≈ are worked out from the molar mass of the structure shown.

Key:
Staphylococcus aureus [1] = test: Antibacterial activity against methicillin-resistant Staphylococcus aureus ATCC 43300 by broth microdilution method; format: functional
How it was run: (§1)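 MIC by standard NCCLS broth microdilution against resistant S. aureus strains, reported in µg/mL. Clarithromycin and azithromycin were run alongside as references.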

Staphylococcus aureus [2] = test: Antibacterial activity against penicillin-resistant Staphylococcus aureus ATCC 31007 by broth microdilution method; format: functional; how it was run: as §1
Streptococcus pneumoniae [3] = test: Antibacterial activity against erythromycin-resistant Streptococcus pneumoniae B1 by broth microdilution method; format: functional
How it was run: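 MIC by standard NCCLS broth microdilution, reported in µg/mL. The strain expresses the ermB gene. Clarithromycin and azithromycin were run alongside as references.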

Streptococcus pneumoniae [4] = test: Antibacterial activity against erythromycin-resistant Streptococcus pneumoniae AB11 by broth microdilution method; format: functional
How it was run: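 MIC by standard NCCLS broth microdilution, reported in µg/mL. The strain expresses the ermB and mefA genes. Clarithromycin and azithromycin were run alongside as references.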

Streptococcus pyogenes = test: Antibacterial activity against erythromycin-resistant Streptococcus pyogenes R1 by broth microdilution method; format: functional
How it was run: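 MIC by standard NCCLS broth microdilution, reported in µg/mL. The strain is a clinically isolated erythromycin-resistant strain. Clarithromycin and azithromycin were run alongside as references.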

Pseudomonas aeruginosa = test: Antibacterial activity against penicillin-susceptible Pseudomonas aeruginosa ATCC 27853 by broth microdilution method; format: functional
How it was run: (§2)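 MIC determined by standard broth microdilution per NCCLS recommendations, read as minimal inhibitory concentration in µg/mL. Standard ATCC strains tested alongside the other panel strains, with clarithromycin and azithromycin as reference agents.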

Staphylococcus aureus [5] = test: Antibacterial activity against erythromycin-susceptible Staphylococcus aureus ATCC 25923 by broth microdilution method; format: functional; how it was run: as §2
Bacillus subtilis = test: Antibacterial activity against penicillin-susceptible Bacillus subtilis ATCC9372 by broth microdilution method; format: functional; how it was run: as §2
[6] = Chemical stability of the compound in pH 7.4 phosphate solution after 24 hrs by HPLC analysis; format: physicochemical; details: buffer, pH 7.4, 24 h
How it was run: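 Compound held in phosphate solution (pH = 7.4) at 25 °C and monitored by HPLC over 24 h. Stability judged from change in peak area.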

Structure (SMILES) | MIC (Staphylococcus aureus [1]) [µg/mL] | MIC (Staphylococcus aureus [2]) [µg/mL] | MIC (Streptococcus pneumoniae [3]) [µg/mL] | MIC (Streptococcus pneumoniae [4]) [µg/mL] | MIC (Streptococcus pyogenes) [µg/mL] | MIC (Pseudomonas aeruginosa) [µg/mL] | MIC (Staphylococcus aureus [5]) [µg/mL] | MIC (Bacillus subtilis) [µg/mL] | Stabilty [6]
CO[C@]1(C)C[C@@H](C)[C@H](OC(=O)c2ccc(C)cc2)[C@H](C)CN(C)CCOC(=O)[C@H](C)C(=O)[C@H](C)[C@H]1O[C@@H]1O[C@H](C)C[C@H](N(C)C)[C@H]1OC(=O)c1ccc(C)cc1 | > 256 | > 256 | > 256 | > 256 | > 256 | > 128 | 128 (≈ 164 µM) | > 128 | Stable
CO[C@]1(C)C[C@@H](C)[C@H](OC(=O)c2ccc(Cl)cc2)[C@H](C)CN(C)CCOC(=O)[C@H](C)C(=O)[C@H](C)[C@H]1O[C@@H]1O[C@H](C)C[C@H](N(C)C)[C@H]1OC(=O)c1ccc(Cl)cc1 | > 256 | > 256 | 128 (≈ 156 µM) | > 256 | > 256 | > 128 | 128 (≈ 156 µM) | > 128 | Stable
